Results taken from ChEMBL document CHEMBL6092177, “Applying molecular hybridization to design a new class of pyrazolo[3,4-d]pyrimidines as Src inhibitors active in hepatocellular carcinoma” (Eur J Med Chem, 2024).
Converted amounts (≈) assume the structure as drawn. The source made the active and inactive calls. The calls are words filed in the database; no cut-off is given here.

Tests used:
HepG2 [1] = test: Antiproliferative activity against human HepG2 cells assessed as cell growth inhibition measured at 72 hrs by MTT assay; conditions: HepG2, 72 h
Huh-7 [2] = test: Antiproliferative activity against human Huh-7 cells assessed as cell growth inhibition measured at 24 hrs by MTT assay; conditions: Huh-7, 24 h
Huh-7 [3] = test: Antiproliferative activity against human Huh-7 cells assessed as cell growth inhibition measured at 48 hrs by MTT assay; conditions: Huh-7, 48 h
Huh-7 [4] = test: Antiproliferative activity against human Huh-7 cells assessed as cell growth inhibition measured at 72 hrs by MTT assay; conditions: Huh-7, 72 h
[5] = Thermodynamic solubility of compound by LC-MS/MS analysis; type: physicochemical; conditions: read-out: Therm_solubility
Outline: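 Thermodynamic solubility: solubilized compound quantified in triplicate by LC-MS/MS on a C18 column with water/ACN gradient, both with 0.1% formic acid. Calibration from DMSO standards 0.1–100 µM; LoQ below 0.01 µM.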

[6] = Apparent permeability of compound in PBS buffer at pH 7.4 incubated for 4 hrs by LC-UV-MS analysis; type: ADME; conditions: not told
Outline: (§1)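 PAMPA: DMSO stock diluted 1:1 with 10 mM PBS pH 7.4 as donor, through filter coated with 1% phosphatidylcholine in dodecane. Acceptor DMSO/PBS 1:1; incubated at rt for 4 h with gentle shaking. Both compartments quantified by LC-UV-MS to give Papp and % membrane retention; three independent experiments in triplicate.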

[7] = Permeability of the compound in PBS buffer at pH 7.4 assessed as membrane retention rate by PAMPA method; type: ADME; outline: as §1
[8] = Metabolic stability in human liver microsome measured after 1 hr in presence of NADPH by UV/LC-MS analysis; type: ADME; conditions: liver microsomes, read-out: Stability
Outline: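 Compound incubated with HLM (0.2 mg/mL) and NADPH (in 48 mM MgCl2) in 10 mM PBS pH 7.4 at 37 °C for 60 min with shaking. Stopped with cold ACN, centrifuged, dried under N2 and quantified by UV/LC-MS for % unmetabolized.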

[9] = Stability in human plasma measured after 24 hrs by UV-LC/MS analysis; type: ADME, cell-free; conditions: read-out: Stability
[10] = Stability in human plasma assessed as half life measured up to 24 hrs by UV-LC/MS analysis; type: ADME, cell-free
HepG2 [11] = test: Antiproliferative activity against human HepG2 cells assessed as cell growth inhibition measured at 24 hrs by MTT assay; conditions: HepG2, 24 h
HepG2 [12] = test: Antiproliferative activity against human HepG2 cells assessed as cell growth inhibition measured at 48 hrs by MTT assay; conditions: HepG2, 48 h
[13] = Inhibition of Abl (unknown origin)
[14] = Cytotoxicity against human HaCaT cells assessed as reduction in cell proliferation incubated for 24 hrs by MTT assay; type: toxicity, cell-based
[15] = Cytotoxicity against human HaCaT cells assessed as reduction in cell proliferation incubated for 48 hrs by MTT assay; type: toxicity, cell-based
[16] = Cytotoxicity against human HaCaT cells assessed as reduction in cell proliferation incubated for 72 hrs by MTT assay; type: toxicity, cell-based
[17] = Cytotoxicity against human HEK293 cells assessed as reduction in cell proliferation incubated for 24 hrs by MTT assay; type: toxicity, cell-based
[18] = Cytotoxicity against human HEK293 cells assessed as reduction in cell proliferation incubated for 48 hrs by MTT assay; type: toxicity, cell-based
[19] = Cytotoxicity against human HEK293 cells assessed as reduction in cell proliferation incubated for 72 hrs by MTT assay; type: toxicity, cell-based
HepG2 [20] = test: Inhibition of cell colony formation in human HepG2 cells assessed as reduction in clonogenic survival at 0.5 uM incubated for 10 days by crystal violet staining based assay; type: functional; conditions: HepG2, 240 h, time 10 day
Outline: (§2)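 HepG2 at 1000 cells/dish in DMEM with 10% FBS, exposed to 0.25, 0.5, 1 or 2 µM for 10 days. Colonies (>50 cells) fixed with methanol, stained with 0.5% crystal violet and counted. Three independent experiments in triplicate; unpaired t-test vs untreated.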

HepG2 [21] = test: Inhibition of cell colony formation in human HepG2 cells assessed as reduction in clonogenic survival at 1 to 2 uM incubated for 10 days by crystal violet staining based assay; type: functional; conditions: dose 1-2 µM, time 10 day; outline: as §2
HepG2 [22] = test: Antiproliferative activity against human HepG2 cells assessed as inhibition of cell growth at 10 to 100 uM preincubated for 24 hrs followed by 48 hrs drug-free treatment by MTT assay; type: functional, cell-based; conditions: dose 10-100 µM
Outline: (§3)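 HepG2 exposed to 0.1–100 µM for 24 h (or 48 h), then washed with PBS and kept 48 h (or 24 h) in drug-free DMEM with 10% FBS. Viability by MTT. Means ± SD of three independent experiments in triplicate; ANOVA with Tukey test.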

HepG2 [23] = test: Antiproliferative activity against human HepG2 cells assessed as inhibition of cell growth at 0.1 to 1 uM incubated for 24 hrs by MTT assay; type: functional, cell-based; conditions: dose 0.1-1 µM; outline: as §3
HepG2 [24] = test: Antiproliferative activity against human HepG2 cells assessed as cell viability at 0.1 to 1 uM preincubated for 24 hrs followed by 48 hrs drug-free treatment by MTT assay; type: functional; conditions: dose 0.1-1 µM; outline: as §3
HepG2 [25] = test: Induction of cell cycle arrest in human HepG2 cells assessed as accumulation of hypodiploid cells at sub G0/G1 phase incubated for 72 hrs by FACScan flow cytometer analysis relative to control; type: functional
Outline: (§4)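 HepG2 treated about 2 µM for 72 h. DNA content measured by FACScan flow cytometry, red fluorescence through a 563–607 nm bandpass (FL2), 10^4 cells/sample. Phase percentages are means ± SD of three independent experiments in triplicate vs control.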

HepG2 [26] = test: Induction of cell cycle arrest in human HepG2 cells assessed as decrease in accumulation of G0/G1 phase incubated for 72 hrs by FACScan flow cytometer analysis relative to control; type: functional; set-up: scale not given: the % may be the effect or the level left; outline: as §4
HepG2 [27] = test: Induction of cell cycle arrest in human HepG2 cells assessed as accumulation of cells at S phase incubated for 72 hrs by FACScan flow cytometer analysis relative to control; type: functional; outline: as §4
HepG2 [28] = test: Induction of cell cycle arrest in human HepG2 cells assessed as accumulation of cells at G2/M phase incubated for 72 hrs by FACScan flow cytometer analysis relative to control; type: functional; outline: as §4
HepG2 [29] = test: Inhibition of cell migration in human HepG2 cells assessed as wound closure at 0.25 uM measured at 72 hrs by T-sratch assay; conditions: HepG2, 72 h

Row | Compound | IC50 (HepG2 [1]) | IC50 (Huh-7 [2]) | IC50 (Huh-7 [3]) | IC50 (Huh-7 [4]) | solubility thermodynamic [5] | Papp at 4 h [6] | membrane retention [7] | remaining at 1 h [8] | remaining at 24 h [9] | IC50 (HepG2 [11]) | IC50 (HepG2 [12]) | also measured
1 | Cn1ncc2c(Nc3ncc(C(=O)Nc4ccccc4)s3)nc(SCCN3CCOCC3)nc21 | 7.9 µM | 67.6 µM | 33.5 µM | 14 µM | < 0.01 µg/mL | 1.61 ×10⁻⁶ cm/s | 16.49% | 99.8% | 98.3% | – | – | half-life [10]: > 24 h
2 | O=C(Nc1cccc(O)c1)c1cnc(Nc2ncnc3c2cnn3CC(Cl)c2ccccc2)s1 (stereo not given) | 3.19 µM | – | 22 µM | 11.1 µM | < 0.01 µg/mL | 0.14 ×10⁻⁶ cm/s | 6.1% | > 100% | > 100% | 87.1 µM | 5.06 µM | –
3 | Cc1nc(Nc2ncc(C(=O)Nc3c(C)cccc3Cl)s2)cc(N2CCN(CCO)CC2)n1 [DASATINIB ANHYDROUS] | 7.75 µM | 37.5 µM | 16.3 µM | 12.7 µM | – | – | – | – | – | 23.5 µM | 9.54 µM | IC50 [13]: 0.0006 µM; CC50 at 24 h [14]: 20.4 µM; CC50 at 48 h [15]: 1.35 µM; CC50 at 72 h [16]: 0.22 µM; CC50 at 24 h [17]: 5.4 µM; CC50 at 48 h [18]: 0.89 µM; CC50 at 72 h [19]: 0.78 µM
4 | Cn1ncc2c(Nc3ncc(C(=O)Nc4cccc(O)c4)s3)nc(NCCO)nc21 | 6.52 µM | – | 48.8 µM | 26.1 µM | 0.01 µg/mL (≈ 0.0234 µM) | < 0.1 ×10⁻⁶ cm/s | 7.28% | > 100% | 94.5% | – | – | –
5 | O=C(Nc1ccccc1)c1cnc(Nc2ncnc3c2cnn3CC(Cl)c2ccccc2)s1 (stereo not given) | 3.7 µM | – | 21.2 µM | 15.3 µM | < 0.01 µg/mL | 12 ×10⁻⁶ cm/s | 8.36% | 99% | 88.5% | – | 7.46 µM | –

Continued, in another order:

Row | IC50 (HepG2 [1]) | IC50 (Huh-7 [2]) | IC50 (Huh-7 [3]) | IC50 (Huh-7 [4]) | solubility thermodynamic [5] | Papp at 4 h [6] | membrane retention [7] | remaining at 1 h [8] | remaining at 24 h [9] | IC50 (HepG2 [11]) | IC50 (HepG2 [12]) | Compound | also measured
6 | 1.55 µM | 26.5 µM | 13.7 µM | 7.21 µM | < 0.01 µg/mL | < 0.1 ×10⁻⁶ cm/s | 0.51% | > 100% | 99.5% | 12 µM | 7.31 µM | Cn1ncc2c(Nc3ncc(C(=O)Nc4cc(O)ccc4Br)s3)nc(SCCN3CCOCC3)nc21 | –
7 | > 50 µM | – | – | – | 0.03 µg/mL (≈ 0.0585 µM) | 0.1 ×10⁻⁶ cm/s | 3.1% | 99.4% | – | > 50 µM | > 50 µM | Cn1ncc2c(Nc3ncc(C(=O)Nc4cccc(O)c4)s3)nc(SCCN3CCOCC3)nc21 | –
8 | 2.47 µM | 54.7 µM | 28.8 µM | 10.3 µM | < 0.01 µg/mL | < 0.1 ×10⁻⁶ cm/s | 19% | > 100% | > 100% | 59.6 µM | 13.9 µM | Cc1ccc(O)cc1NC(=O)c1cnc(Nc2nc(SCCN3CCOCC3)nc3c2cnn3C)s1 | CC50 at 24 h [14]: 92.8 µM; CC50 at 48 h [15]: 22.8 µM; CC50 at 72 h [16]: 3.27 µM; CC50 at 24 h [17]: 18.5 µM; CC50 at 48 h [18]: 6.9 µM; CC50 at 72 h [19]: 5.23 µM; inhibition at 0.5 µM (HepG2 [20]): 40%; Activity (HepG2 [21]): 24%; Activity (HepG2 [22]): inactive; Activity (HepG2 [23]): Active; Activity (HepG2 [24]): 15%; Activity (HepG2 [25]): 44.1%; Activity (HepG2 [26]): 10.4%; Activity (HepG2 [27]): 25.2%; Activity (HepG2 [28]): 38.5%; wound closure % at 0.25 µM (HepG2 [29]): ~70%
